Screening results (PubChem)
A selection: hits, their analogues and other compounds. The true share with any hit is near 2.2%.
RanGTP-Impb inh = inhibitors of RanGTP-importin-beta interaction, primary screen, biochemical, FRET, CFP-Ran, YFP-importin-beta, homogeneous | cell-free CFP-Ran/YFP-importin-beta FRET ratio | inhibition, % (no concentration beside the values) | hit rate 1.1% among 300,000;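 active = more than half of the replicate wells show a fall in the fluorescence ratio signal beyond about 16%, limit read from the data, passing the limit was not always enough; inconclusive = exactly half of the replicate wells pass the set limit; inactive = fewer than half of replicates pass the limit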;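 also: 0% = DMSO wells and 100% = Ran loaded with GDP instead of GTP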
eIF4E 4G PPI = blocks eIF4E binding to eIF4G; P63073+Q04637; TR-FRET eIF4E-eIF4GI(517-606) binding, 2 h; inhibition, % at 21.7 µM; hit rate 0.37% among 220,000; AID 782;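 active = inhibition above about 30%, limit read from the data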;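 also: 0% = full FRET control wells and 100% = background wells lacking eIF4GI fragment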
Runt-CBFb FRET = inhibitors of human RUNX1 Runt domain binding to CBFb; Q01196+Q13951; Cerulean-Runt/Venus-CBFb FRET ratio 530/480, 1 h; inhibition, % at 20 µM; hit rate 0.46% among 220,000; AID 1496;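 active = inhibition over about 50% at 20 µM in the single-dose screen, limit read from the data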;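 also: 0% = DMSO wells and 100% = excess unlabeled CBFb competitor control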
Target sequence (Q01196 whole entry, looked up, the tested form may be a part): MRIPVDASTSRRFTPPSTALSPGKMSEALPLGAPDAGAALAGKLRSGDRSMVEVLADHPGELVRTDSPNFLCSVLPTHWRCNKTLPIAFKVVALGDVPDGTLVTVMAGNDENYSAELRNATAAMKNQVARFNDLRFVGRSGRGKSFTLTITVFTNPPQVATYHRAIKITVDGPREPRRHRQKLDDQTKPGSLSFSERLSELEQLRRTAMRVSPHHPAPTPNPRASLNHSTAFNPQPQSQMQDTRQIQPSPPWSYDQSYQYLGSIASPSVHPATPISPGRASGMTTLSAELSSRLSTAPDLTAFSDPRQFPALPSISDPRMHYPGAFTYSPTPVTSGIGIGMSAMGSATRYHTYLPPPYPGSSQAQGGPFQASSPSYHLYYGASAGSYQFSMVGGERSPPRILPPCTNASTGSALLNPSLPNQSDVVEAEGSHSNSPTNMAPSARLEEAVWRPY
Target sequence (Q13951 whole entry, looked up, the tested form may be a part): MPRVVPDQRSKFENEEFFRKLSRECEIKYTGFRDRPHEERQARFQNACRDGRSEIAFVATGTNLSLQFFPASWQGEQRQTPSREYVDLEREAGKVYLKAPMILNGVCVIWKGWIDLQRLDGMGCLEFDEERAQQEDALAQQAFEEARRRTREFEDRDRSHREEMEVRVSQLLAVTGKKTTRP
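Schedule: protein complex preformed 1 h, compound exposure 1 h, room temperature, dark; test system: Cerulean-labeled Runt domain protein; amount: 100 nM per protein; buffer or medium: Tris 50 mM pH 7.5, KCl, K2SO4, 0.01% BSA; read-out: loss of energy transfer signal; detection: FRET fluorescence; controls: 5 µM unlabeled CBFb as full-inhibition high control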
Hck-Nef inh = blocks Nef-activated human Hck kinase | inhibition, % at 20 µM | P08631 | hit rate 0.68% among 220,000 | AID 463187 | Recombinant Hck-YEEI plus Nef, Z-Lyte FRET kinase assay;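 active = Hck-Nef kinase inhibition above about 50%, limit read from the data; inactive = inhibition below that limit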;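 also: 0% = DMSO with Hck plus Nef and 100% = Hck alone without Nef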
Runt-SMMHC FRET = Runt domain-CBFb-SMMHC interaction inhibition | Q01196+Q13951 | Cerulean-Runt/Venus-CBFb-SMMHC FRET ratio 530/480, 1 h | inhibition, % at 20 µM | hit rate 0.74% among 220,000;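 active = mean inhibition across duplicate retests at 20 µM reaching about 50%, limit read from the data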;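 also: 0% = DMSO wells and 100% = wells with excess untagged CBFb-SMMHC; inhibitors lower the FRET ratio by blocking Runt binding to CBFb-SMMHC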
PERK inhibitor = inhibitors of human PERK kinase | CHO PERK-DD fusion, SEAP luminescence translation reporter | hit rate 0.17% among 220,000 | inhibition, % at 5.6 µM | Q9NZJ5;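 active = inhibition above the mean inhibition of all tested compounds plus 3 SD, set separately per screening campaign, cut at about 2.9% in these data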;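 also: PERK kinase domain activated by AP20187 dimerizer at 100 nM; 0% = DMSO with dimerizer and 100% = rapamycin at 8.4 µM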
Runt-CBFb TRFRET = Runt-CBFb binding inhibition. shares compounds with Runt-CBFb FRET. TR-FRET RUNX1 Runt domain-CBFb binding. inhibition, % at 20 µM. hit rate 20% among 480; in the data active = inhibition above about 40%
YIC counter = counter-screen for RanGTP-importin-beta inhibitors: YIC FRET probe; IC50, µM; Purified YIC probe, intramolecular FRET ratio YFP/CFP; AID 435026; shares compounds with RanGTP-Impb inh; hit rate 40% among 1,000;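 active = fitted half-maximal inhibitory concentration no more than tenfold above the top dose tested; inconclusive = flat fit with 30 to 70% activity, or poor fit; inactive = half-maximal concentration beyond tenfold above the top dose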
The depositor's hits bear a star; ? = inconclusive; · = no result shown; + = active, no number.

SMILES | RanGTP-Impb inh | eIF4E 4G PPI | Runt-CBFb FRET | Hck-Nef inh | Runt-SMMHC FRET | PERK inhibitor | Runt-CBFb TRFRET | YIC counter
O=C(Nc1nccs1)NC(C(F)(F)F)C(F)(F)F | 4.5 | -1.1 | -1.3 | 3.2 | 2.1 | -0.6 | · | ·
COc1cccc(NC(=O)n2ncc3c(C)cccc32)c1 | -1.1 | · | · | · | · | · | · | ·
N#Cc1ccc(N=c2ssnc2Cl)cc1 | -0.5 | 26.0 | 8.5 | 3.7 | 32.8 | 0.1 | · | ·
O=C(Oc1c(Br)cc(C(=S)N2CCOCC2)cc1Br)c1ccc(Cl)cc1 | 17.5* | 48.9* | 50.1* | -1.4 | 24.0 | 1.3 | -11.2 | >50
Cc1ccc(S(=O)(=O)N2CCC(C(=O)Nc3ccccc3N3CCCC3)CC2)c(C)c1 | 7.7 | · | · | · | · | · | · | ·
O=C1NC2(CCCCCC2)C(=O)N1Cc1ccccc1Cl | 1.5 | · | · | · | · | · | · | ·
CCOCCCNC(=S)NCCNc1nc2c(C)cccc2cc1C#N | 20.7* | -4.8 | 68.3* | 11.1 | 92.6* | -2.1 | 30.3 | 32*
O=S(=O)(c1ccccc1)N1N=C(c2cccs2)CC1c1ccc(F)cc1 (stereo not drawn) | 0.9 | 8.6 | -1.4 | -1.9 | -9.7 | 0.5 | · | ·
Cc1cccc(NC(=O)C2SC(=Nc3c(C)cccc3C)C(C(=O)N3CCOCC3)=C2N)c1 (stereo not drawn) | 5.0 | -6.0 | 10.5 | 0.8 | 6.4 | -0.2 | · | ·
CC(C)OC(=O)c1c(N)n(CCCN2CCOCC2)c2nc3ccccc3nc12 | 25.4* | -1.9 | 65.1* | 25.5 | 83.8* | -2.5 | 32.5 | 31.3*
Cc1ccc(N=Cc2cc3c(cc2O)OC(N)=C(C#N)C3c2ccccc2)cc1 (stereo not drawn) | 43.2* | -0.2 | 79.0* | 5.0 | 116.6* | 0.0 | 4.2 | >50
COCC(C)OC(=O)c1c(N)n(CC(C)C)c2nc3ccccc3nc12 (stereo not drawn) | 21.3* | 0.7 | 62.6* | 33.2 | 125.9* | -1.1 | 32.9 | 25.6*
CCOC(=O)c1c(/N=C/N(C)C)sc(/C=N/Nc2ccccc2)c1-c1ccccc1 | -14.5 | -2.8 | 70.8* | 9.2 | 131.0* | 0.4 | -12.5 | ·
O=CN1CCN(C(=O)c2cccc3c2-c2ccccc2C3=O)CC1 | 6.2 | · | · | · | · | · | · | ·
CN(C(=O)c1sc2nc(N3CCCC3)c3c(c2c1N)CC(C)(C)OC3)c1ccccc1 | 1.7 | · | · | · | · | · | · | ·
Cc1nc2ccc(S(=O)(=O)Nc3ccc(-c4nc5cccnc5s4)cc3)cc2s1 | 21.5* | 0.8 | 74.1* | 55.6* | · | 0.0 | 85.5* | 38.5*
CCn1nc(NC(=O)c2ccccn2)c2cc3cccc(C)c3nc21 | 37.9* | 3.8 | 59.6* | 4.8 | 38.7 | -0.2 | -16.6 | 0.862*
Nc1nc(Cl)cc(N2CCC(c3cc(-c4ccc(Cl)cc4Cl)n[nH]3)CC2)n1 | ? | 8.9 | -2.1 | 1.6 | -0.6 | -0.5 | · | ·
CCOc1ccccc1NC(=O)C(OC(=O)c1cc(C)oc1C)c1ccccc1 (stereo not drawn) | -4.7 | 3.4 | 54.0* | 7.1 | 3.2 | 0.0 | -13.3 | ·
CN(C)CC(C)(C)CNS(=O)(=O)CC12CCC(CC1=O)C2(C)C (stereo not drawn) | -0.7 | -1.0 | 0.7 | 5.4 | 2.6 | 1.2 | · | ·
Cc1cc(C)c(C#N)c(Nc2ccc(F)cc2)n1 | 4.2 | · | · | · | · | · | · | ·
COC(=O)c1nn(-c2ccc(C)cc2)ccc1=O | 1.1 | 2.7 | 3.3 | -2.2 | -2.5 | 0.1 | · | ·
O=S(=O)(Nc1ccccn1)c1ccc(Cl)cc1 | -0.8 | 5.8 | -0.1 | -3.8 | -1.5 | 0.5 | · | ·
COc1ccccc1CNC(=O)CCS(=O)(=O)c1ccc(Cl)cc1 | -2.1 | · | · | · | · | · | · | ·
Cc1ccc(C(=O)NNc2c3ccccc3nc3ccccc23)cc1 | 39.2* | 1.6 | 73.0* | 8.4 | 27.7 | -2.7 | -8.8 | >50
SMILES | RanGTP-Impb inh | eIF4E 4G PPI | Runt-CBFb FRET | Hck-Nef inh | Runt-SMMHC FRET | PERK inhibitor | Runt-CBFb TRFRET | YIC counter
C/C(=N\NC(=O)COc1ccccc1F)c1cc2ccccc2o1 | 2.1 | -1.0 | 0.6 | 1.2 | 3.6 | 0.3 | · | ·
O=C1CC(N2CCC(O)(c3ccc(Cl)cc3)CC2)C(=O)N1Cc1ccc(N2CCCC2=O)cc1 (stereo not drawn) | 2.3 | -1.9 | 66.3* | 6.1 | -3.0 | -0.5 | -13.0 | ·
COc1ccc(-c2c(C)sc(NC(=O)c3ccnn3C)c2C#N)cc1 | 25.4* | -0.9 | 57.2* | 4.3 | 18.0 | 0.5 | -51.6 | >50
c1ccc(-c2csc(NC3=NCCCCC3)n2)cc1 | 4.6 | 3.4 | 0.5 | 2.5 | 1.1 | 0.7 | · | ·
COc1ccc(/C=C(/C#N)C(=O)Nc2cccnc2)cc1OC | -0.7 | 5.6 | 0.2 | 8.6 | 1.2 | 0.5 | · | ·
Cc1nnc(Sc2cc(NCCO)c([N+](=O)[O-])c3nonc23)s1 | -0.6 | 0.0 | 52.2* | -9.2 | 31.3 | 0.2 | 26.9 | ·
CCN1C(=O)Cc2cc(S(=O)(=O)N3CCOCC3)ccc21 | -1.3 | -1.7 | -0.1 | 2.4 | -15.4 | -1.5 | · | ·
O=C1CCCC2=C1C(c1ccc(O)c(O)c1)c1c(ccc3ncccc13)N2 (stereo not drawn) | 5.5 | 15.8 | 51.1* | 21.6 | 40.7 | -0.1 | 44.1* | ·
CC(C)CC(=O)NN1CCCCC1 | 8.8 | 1.6 | 75.3* | -22.2 | -0.2 | 0.1 | 58.5* | ·
CC(=O)NC1(C(F)(F)F)NC(=O)N(CC(C)C)C1=O (stereo not drawn) | 1.2 | -2.3 | -1.2 | 0.3 | 5.6 | 0.8 | · | ·
COC(=O)CCC(=O)NNC(=O)CCC(=O)Nc1cccc(Cl)c1C | 0.1 | -2.4 | -1.1 | 18.1 | 1.0 | -0.3 | · | ·
O=C(Cn1c2ccccc2c(=O)c2ccccc21)N/N=C/c1ccc(N2CCCC2)c([N+](=O)[O-])c1 | 28.4* | 28.9 | 75.5* | 37.2 | 132.9* | 0.6 | -1.0 | >50
COC(=O)C1=C(C)NC2=C(C(=O)CCC2)C1c1cccc(C)n1 (stereo not drawn) | 19.0* | -1.5 | 60.3* | 22.4 | 132.4* | 0.9 | 4.0 | 31.2*
Fc1cccc(CSc2nc3ncccc3[nH]2)c1 | -1.2 | 9.5 | -2.5 | -0.4 | 3.1 | 0.8 | · | ·
C=CCn1c(N)c(C(=O)OC(C)CC)c2nc3ccccc3nc21 (stereo not drawn) | 34.8* | 0.6 | 66.0* | 30.1 | 122.9* | -0.9 | 28.1 | 22.1*
Cc1ccc(C2OC34CCCCCC3C(C#N)(C(=N)O4)C2(C#N)C#N)cc1 (stereo not drawn) | 33.6* | 6.1 | 52.4* | -1.2 | 99.0* | 0.3 | 30.5 | ·
